Screens: PubChem BioAssay, several laboratories
Shown are actives, neighbours in structure and some others; about 3.1% of the full set was active somewhere.
HSF1 activator – increases HSF-1 driven luciferase reporter signal; NIH3T3-HGL HSF-1 luciferase reporter, MG132, 8 h; 100% = twice DMSO control signal; activation, % at 9 µM; 300,000 compounds, 1.7% hits; AID 504408;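 active means mean replicate activation of at least 50% with a set share of replicates each reaching 50%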;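 further: 0% = median of the neutral control wells and 100% = twice that signal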
Hsp70 activator – Hsp70 transcriptional activation, primary screen | HeLa Hsp70 promoter luciferase reporter, luminescence; scaled: vehicle 0, proteasome-inhibitor control 100% | activation, % at 10 µM | 200,000 compounds, 0.04% hits;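 active means activation above the mean across all tested compounds plus 3 SD, cutoff set per campaign, cut at about 5.5% in these data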;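 further: 100% = MG132 at 30 µM as the positive control and 0% = DMSO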
TbHK1 inh – T. brucei hexokinase 1 inhibition | recombinant TbHK1, G6PDH-coupled NADH A340 | inhibition, % at 10 µM | AID 1430 | 220,000 compounds, 0.11% hits;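 active means inhibition of 50% or more in the single-dose primary screen; inactive means inhibition below 50%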
HKDC1 inhibitor – HKDC1 (human) hexokinase inhibition; Q2TB90; recombinant HKDC1, G6PDH/diaphorase resazurin coupled fluorescence; inhibition, % at 20 µM; 340,000 compounds, 0.16% hits;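 active means inhibition above about 35% when tested at 20 µM, limit read from the data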;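 further: plate controls were DMSO wells with enzyme for no effect and DMSO wells lacking enzyme for full effect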
Target sequence (Q2TB90 whole entry, looked up): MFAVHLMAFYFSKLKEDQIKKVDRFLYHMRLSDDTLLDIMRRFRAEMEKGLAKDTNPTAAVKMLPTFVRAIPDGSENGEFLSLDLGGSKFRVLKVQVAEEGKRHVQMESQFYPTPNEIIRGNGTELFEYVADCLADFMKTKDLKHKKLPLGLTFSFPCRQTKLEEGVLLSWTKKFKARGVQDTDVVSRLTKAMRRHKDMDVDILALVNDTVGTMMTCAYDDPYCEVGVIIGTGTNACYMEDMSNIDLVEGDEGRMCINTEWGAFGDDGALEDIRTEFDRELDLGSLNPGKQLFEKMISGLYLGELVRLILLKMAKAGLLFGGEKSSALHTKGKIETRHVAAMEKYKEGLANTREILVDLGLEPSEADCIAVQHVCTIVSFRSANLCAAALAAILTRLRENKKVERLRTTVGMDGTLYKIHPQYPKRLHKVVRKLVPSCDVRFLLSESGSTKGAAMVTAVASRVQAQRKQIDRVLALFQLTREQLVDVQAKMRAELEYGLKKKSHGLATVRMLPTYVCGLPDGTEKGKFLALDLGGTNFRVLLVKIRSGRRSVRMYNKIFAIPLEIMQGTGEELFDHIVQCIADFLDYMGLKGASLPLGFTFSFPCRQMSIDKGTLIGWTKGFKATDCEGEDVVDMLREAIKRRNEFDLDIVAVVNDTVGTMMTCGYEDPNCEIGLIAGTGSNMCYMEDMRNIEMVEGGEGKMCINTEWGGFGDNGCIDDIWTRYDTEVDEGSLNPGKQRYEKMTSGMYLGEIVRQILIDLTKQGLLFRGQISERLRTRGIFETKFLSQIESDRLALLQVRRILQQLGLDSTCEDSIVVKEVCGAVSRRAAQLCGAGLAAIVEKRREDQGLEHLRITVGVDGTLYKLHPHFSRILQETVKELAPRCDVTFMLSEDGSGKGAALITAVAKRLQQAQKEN
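Test system: recombinant HKDC1 (HK5) hexokinase enzyme, produced in-house / Doses: 20 µM test compound, 1% DMSO / Timing: 90 min, room temperature / Detection: G6PDH/diaphorase-coupled fluorescence, 1 mM NADP, 100 µM resazurin, 525/613 nm / Control set: DMSO wells with and without enzyme mix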
HSP90 refold inh – HSP90 refolding inhibition in rabbit reticulocyte lysate; luciferase refolding luminescence, 3 h; inhibition, % at 5.6 µM; 290,000 compounds, 0.91% hits;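 active means inhibition above the screen-wide mean plus 3 SD, computed separately per campaign, cut at about 16% in these data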;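 further: 0% = DMSO wells and 100% = 60 µM geldanamycin wells; inhibitors lower the luminescence because luciferase stays unfolded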
HSF1 inh – HSF1 inhibition. 300,000 compounds, 0.77% hits. NIH3T3-HGL HSE-luciferase, MG132-induced, luminescence 8 h; hits give low values. activity change, negative = inhibition, % at 7.5 µM (by protocol);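 active means more than half of replicate wells show activity change below -50%, luminescence cut by over half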;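 further: luciferase reports HSF-1 transcriptional activity via heat shock element; 0% = median of DMSO wells and -100% = zero luminescence signal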
* = called active by the depositor; . = not tested or not shown.

SMILES	HSF1 activator	Hsp70 activator	TbHK1 inh	HKDC1 inhibitor	HSP90 refold inh	HSF1 inh
O=C(Oc1ccc(C(=S)N2CCOCC2)cc1Br)c1cc(Cl)ccc1Cl	78*	0	-3	8	3	19
CCC1(c2ccccc2)NC(=O)N(CC(=O)NCc2ccccc2OC)C1=O (configuration not stated)	107*	.	.	-5	6	60
COc1ccc(C2Nc3ccccc3C(=O)N2Cc2ccco2)cc1COc1ccc(F)cc1 (configuration not stated)	103*	0	6	5	1	67
Cn1ncc2c(O/N=C(\N)c3ccc(C(C)(C)C)cc3)ncnc21	-93	.	-10	7	2	-92*
COc1ccc(-c2csc3nc(-c4ccccc4F)oc(=O)c23)cc1	78*	.	-5	4	0	63
COc1ccc(N(CC(=O)NC2CCCCC2C)S(=O)(=O)c2c(C)nn(C)c2C)cc1 (configuration not stated)	-48	.	.	-1	1	-35
NC(=O)CCN1CCN(CCOC2Cc3cc(Cl)ccc3Sc3ccccc32)CC1 (configuration not stated)	59*	0	-15	-4	-3	20
COc1ccc(C2c3ccc(O)cc3Oc3ncn(CCCO)c(=N)c32)cc1 (configuration not stated)	51*	.	-4	-6	-2	21
C[C@@H]1CN(S(=O)C(C)(C)C)[C@@H](CCO)/C1=C\CCO (some centres not stated)	.	.	.	-4	.	.
O=C(Nc1cc(C(F)(F)F)ccc1N1CCCC1)C1CCCO1 (configuration not stated)	.	.	.	-1	.	.
CCOC(=O)N=Nc1c(O)n(CC(=O)OC)c2ccccc12	-48	0	-28	-9	3	-33
Cc1ncc(C[n+]2csc(CCOC(=O)CC3C4CC5CC(C4)CC3C5)c2C)c(N)n1 (configuration not stated)	10	0	5	-4	-1	-6
O=C(COc1ccccc1Cl)Nc1ccc2c(c1)C(=O)NC2=O	48	.	.	-3	0	21
COc1ccc(OCCN2C(=O)c3cccc(N)c3C2=O)cc1	59*	.	.	-1	-3	39
NC(=O)c1ccc(NC(=O)CCN=C2NS(=O)(=O)c3ccccc32)cc1	12	.	.	2	.	-1
CCOC(=O)c1c(COc2ccccc2)oc2ccc(O)cc12	105*	0	-4	1	0	74
COc1ccc(C(C(=O)NC2CCCCC2)N(C(=O)CCl)c2ccc(OC)cc2)cc1 (configuration not stated)	-35	0	34	-5	4	-39
CC(C)(C)c1cc(NS(=O)(=O)c2ccc(Br)s2)no1	-12	.	.	-2	2	-2
COc1ccc(CNC(=O)CN2CCN(c3ccccc3)CC2)cc1	15	.	.	-5	12	4
Fc1ccc(/C=N/NC(=S)Nc2ccc(Cl)cc2)cc1F	56*	1	-15	2	-7	34
CCOC(=O)c1c(CSCc2ccccc2)oc2ccc(O)c(CN(C)C)c12	-84	.	14	0	2	-79*
Cc1ccc(-n2nc3c(c2NC(=O)c2ccco2)CS(=O)C3)cc1 (configuration not stated)	23	.	.	0	2	-5
COc1ccc(-c2nn(-c3ccccc3)cc2/C=N/N2C(=O)CSC2=S)cc1	76*	0	5	-29	0	38
COc1ccccc1CNC(=O)COC(=O)c1nccnc1N	-2	.	.	7	0	-9
Cc1cn(C2CCCCC2)c(=O)[nH]c1=O	.	.	.	-4	.	.
SMILES	HSF1 activator	Hsp70 activator	TbHK1 inh	HKDC1 inhibitor	HSP90 refold inh	HSF1 inh
Cc1nn(-c2ccccc2)c(Cl)c1C(=O)N1CCN(c2ncnc3c2cnn3-c2ccccc2)CC1	-82	0	-6	1	-2	-77*
COCc1cc(C)nc(SCC(=O)Nc2ccccc2N2CCOCC2)c1C#N	65*	.	.	-3	2	25
O=C(c1cc(-c2ccc(Cl)cc2)on1)N1CCOCC1	29	1	0	-10	12	11
Cn1c(COc2ccccc2O)[n+](C)c2ccccc21	-5	.	.	-2	3	-4
CN(C)c1ccc(/C=N/NC(=O)c2cccc(N3CCCC3=O)c2)cc1	-87	0	-31	-11	5	-82*
COc1ccc(C2Nc3ccccc3C(=O)N2Cc2ccccc2)cc1COc1ccccn1 (configuration not stated)	.	0	-2	-6	5	.
CNC(=O)c1nnsc1S(=O)(=O)c1ccc(Cl)cc1	158*	0	3	-1	2	102
COc1ccc(COCC(O)CN2CCN(S(=O)(=O)c3ccc(C(C)C)cc3)CC2)cc1 (configuration not stated)	.	.	.	-2	.	.
CCCn1cc(SCC(=O)NCc2ccco2)c2ccccc21	16	0	-4	7	-2	3
CCC(C)[C@H](N)c1nnc(SCC(=O)Nc2cccc(Cl)c2)o1 (some centres not stated)	108*	0	10	0	2	72
Cc1ccc(NC2OC(CO)C(O)C2O)cc1[N+](=O)[O-] (configuration not stated)	72*	0	1	-15	4	30
Nc1cccc(N=[N+]([O-])c2cccc(N)c2)c1	.	.	.	-1	.	.
Cc1ccc([N+](=O)[O-])cc1N=Nc1c(-c2ccc([N+](=O)[O-])cc2)[nH]n(C(N)=S)c1=O	56*	0	-4	-12	1	19
Cc1cccc(C)c1Nc1nc2ccccc2o1	3	0	2	-3	-2	2
O=C(COC(=O)CNC(=O)c1ccccc1F)Nc1cccnc1Cl	-81	0	0	2	-6	-77*
COc1cccc(N2CCN(C(=O)c3ccc4ccccc4c3)CC2)c1	.	.	.	2	.	.
N#CCC(CNc1ncc(C(F)(F)F)cc1Cl)OC(=O)c1ccc(Cl)cc1Cl (configuration not stated)	79*	0	8	-4	3	44
Cc1cccc(-c2nnc(SCC(=O)N3CCOCC3)o2)c1	31	.	.	-4	-4	10
CCOC(=O)c1c(NC(=O)c2nn(CC)cc2Br)c(C#N)nn1-c1ccccc1	52*	0	5	14	3	24
CCCCn1c(SCc2nc3ccccc3s2)nc2cc(S(N)(=O)=O)ccc21	75*	0	11	0	5	52
O=C1N=C(N2CCCCC2)S/C1=C\c1ccncc1	26	.	-72	-2	-1	7
O=C(NCCn1cccn1)C1CCC(=O)N(CCc2cccc(F)c2)C1 (configuration not stated)	51*	.	.	-4	-5	18
COc1ccccc1NC(=O)c1ccc([N+](=O)[O-])o1	-88	.	.	-1	.	-86*
COc1ccc(C(=O)OCC(=O)c2ccc3c(c2)NC(=O)CO3)cc1S(=O)(=O)N1CCOCC1	.	.	.	-3	.	.
COC(=O)c1ccc(-c2nc3ccccc3[nH]2)cc1	61*	0	-21	10	10	38
N#C/C(=C/c1cccc(C(F)(F)F)c1)c1nc(CCN2C(=O)c3ccccc3C2=O)cs1	-65	0	-7	-5	-4	-59*
Cc1c(S(=O)(=O)N2CCN(c3cccc(C(F)(F)F)c3)CC2)c(=O)n(C)c(=O)n1C	0	0	-8	-5	2	-3
Cc1cccc(Nc2nc(-c3ccc(F)cc3)cs2)n1	42	.	.	-5	4	22
